{"source": "ChEMBL document CHEMBL1129618", "about": "“(+/-)-3-[4'-(N,N-dimethylamino)cinnamyl]benzazepine analogs: novel dopamine D1 receptor antagonists” (J Med Chem, 1996)", "key": {"[1]": {"target": "T1, D(1A) dopamine receptor (Rattus norvegicus, UniProt P18901)", "T1 sequence (P18901 whole entry)": "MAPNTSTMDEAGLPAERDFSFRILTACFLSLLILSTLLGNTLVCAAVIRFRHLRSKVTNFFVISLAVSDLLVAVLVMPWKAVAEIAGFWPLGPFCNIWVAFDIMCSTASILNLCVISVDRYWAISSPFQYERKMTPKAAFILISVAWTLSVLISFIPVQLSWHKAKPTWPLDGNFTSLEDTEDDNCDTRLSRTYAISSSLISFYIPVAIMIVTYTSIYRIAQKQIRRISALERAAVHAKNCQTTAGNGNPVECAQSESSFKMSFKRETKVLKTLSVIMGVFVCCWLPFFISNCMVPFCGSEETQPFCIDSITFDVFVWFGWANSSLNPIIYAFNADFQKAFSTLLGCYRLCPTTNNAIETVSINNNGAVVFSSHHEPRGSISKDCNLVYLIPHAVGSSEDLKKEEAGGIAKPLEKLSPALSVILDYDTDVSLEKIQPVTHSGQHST", "assay": "Dopamine receptor D1 antagonistic activity as ability to block dopamine-stimulated adenylate cyclase in rat caudate", "type": "functional"}, "[2]": {"target": "D(2) dopamine receptor (Rattus norvegicus, UniProt P61169)", "sequence (P61169 whole entry)": "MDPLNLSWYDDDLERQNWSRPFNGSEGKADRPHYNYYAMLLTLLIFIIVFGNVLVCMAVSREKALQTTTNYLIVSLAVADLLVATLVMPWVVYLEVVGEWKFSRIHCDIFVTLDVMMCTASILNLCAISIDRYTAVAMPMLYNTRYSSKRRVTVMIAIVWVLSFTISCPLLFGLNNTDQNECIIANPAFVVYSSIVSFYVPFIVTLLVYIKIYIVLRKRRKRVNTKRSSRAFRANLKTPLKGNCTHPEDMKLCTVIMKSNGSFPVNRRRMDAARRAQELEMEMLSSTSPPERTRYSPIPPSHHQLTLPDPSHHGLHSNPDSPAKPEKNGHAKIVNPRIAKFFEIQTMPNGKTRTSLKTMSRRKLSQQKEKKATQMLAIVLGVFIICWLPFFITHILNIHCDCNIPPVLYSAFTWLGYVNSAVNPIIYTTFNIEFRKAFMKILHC", "assay": "Affinity for Dopamine receptor D2 binding measured by sulpiride […] to rat striatal membrane", "set-up": "species or system Striatum", "summary_of_the_method": "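Competition binding against [³H]sulpiride at D2 sites in rat striatal (caudate putamen) membranes. Ki values are means ± SEM of at least three determinations, each run in triplicate.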"}, "[3]": {"target": "T1, D(1A) dopamine receptor", "assay": "Affinity for Dopamine receptor D1 binding measured by competition against [3H]-SCH- 23390 to rat striatal membrane", "set-up": "species or system Striatum", "summary_of_the_method": "(§1)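 Competition binding against [³H]SCH 23390 at D1 sites in rat striatal (caudate putamen) membranes. Ki values are means ± SEM of at least three determinations, each run in triplicate.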"}, "[4]": {"target": "T1, D(1A) dopamine receptor", "assay": "Affinity for dopamine receptor D1 binding measured by competition against [3H]-SCH- 23390 to rat striatal membrane", "set-up": "species or system Striatum", "summary_of_the_method": "as §1"}}}
{"smiles": "CN(C)CCCCCCN1CCc2cc(Cl)c(O)cc2C(c2ccccc2)C1", "note": "(stereo unspecified)", "values": [{"measurement": "Ki", "setting": "[1]", "value": 0.021, "unit": "µM"}, {"measurement": "Ki", "setting": "[2]; read-out: Ki", "value": 4.13, "unit": "µM"}]}
{"smiles": "COc1cc2c(cc1Br)CCN(C/C=C/c1ccc(N(C)C)cc1)CC2c1ccccc1", "note": "(stereo unspecified)", "values": [{"measurement": "Ki", "setting": "[2]; read-out: Ki", "value": 2, "unit": "µM"}]}
{"smiles": "CN(C)c1ccc(/C=C/CN2CCc3cc(Cl)c(O)cc3C(c3ccccc3)C2)cc1", "note": "(stereo unspecified)", "values": [{"measurement": "Ki", "setting": "[1]", "value": 0.0184, "unit": "µM"}, {"measurement": "Ki", "setting": "[2]; read-out: Ki", "value": 0.345, "unit": "µM"}]}
{"smiles": "CN(C)CCCCN1CCc2cc(Cl)c(O)cc2C(c2ccccc2)C1", "note": "(stereo unspecified)", "values": [{"measurement": "Ki", "setting": "[2]; read-out: Ki", "value": 3.45, "unit": "µM"}]}
{"smiles": "CN(C)c1ccc(CCN2CCc3cc(Cl)c(O)cc3C(c3ccccc3)C2)cc1", "note": "(stereo unspecified)", "values": [{"measurement": "Ki", "setting": "[3]", "value": 0.0884, "unit": "µM"}]}
{"smiles": "CN(C)c1ccc(/C=C/CN2CCc3cc(Br)c(O)cc3C(c3ccccc3)C2)cc1", "note": "(stereo unspecified)", "values": [{"measurement": "Ki", "setting": "[4]", "value": 0.12, "unit": "µM"}, {"measurement": "Ki", "setting": "[2]; read-out: Ki", "value": 0.858, "unit": "µM"}]}
{"smiles": "Oc1cc2c(cc1Br)CCN(C/C=C/c1ccccc1)CC2c1ccccc1", "note": "(stereo unspecified)", "values": [{"measurement": "Ki", "setting": "[4]", "value": 0.209, "unit": "µM"}, {"measurement": "Ki", "setting": "[2]", "value": "Insoluble"}]}
